In article PMC13170702 (Nuclear medicine and biology, 2025):

Assay: organ radiation dose estimates, OLINDA 2.0, ICRP-103
Type: in vivo, human
Method in brief: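 Whole-body PET-MR ran as nine scans to 214 min. Organ VOIs were drawn in AMIDE, giving decay-corrected %IA per VOI; remainder = whole body minus measured organs. TIACs came from the EXM exponential model (OLINDA 1.1). Per-participant organ doses were computed in OLINDA 2.0 with 73 kg adult male or 60 kg female models. Effective dose (mSv) = organ absorbed doses × ICRP-103 tissue weighting factors.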

Estimated dose, Thyroid (Female n=4, mean±SD): 0.0239±0.0171 mGy/MBq
Estimated dose, Urinary bladder wall (Female n=4, mean±SD): 0.0516±0.0371 mGy/MBq
Estimated dose, Uterus (Female n=4, mean±SD): 0.0573±0.0514 mGy/MBq
Effective dose (whole body) (M1 (326 MBq)): 6.65 mSv
Estimated absorbed dose, Adrenals (M1 (326 MBq)): 13.5 mGy
Estimated absorbed dose, Brain (M1 (326 MBq)): 5.47 mGy
Estimated absorbed dose, Colon, left (M1 (326 MBq)): 5.63 mGy
Estimated absorbed dose, Colon, right (M1 (326 MBq)): 4.95 mGy
Estimated absorbed dose, Esophagus (M1 (326 MBq)): 5.18 mGy
Estimated absorbed dose, Eyes (M1 (326 MBq)): 2.26 mGy
Estimated absorbed dose, Gallbladder wall (M1 (326 MBq)): 10.3 mGy
Estimated absorbed dose, Heart wall (M1 (326 MBq)): 9.25 mGy
Estimated absorbed dose, Kidneys (M1 (326 MBq)): 70.7 mGy
Estimated absorbed dose, Liver (M1 (326 MBq)): 17.5 mGy
Estimated absorbed dose, Lungs (M1 (326 MBq)): 17.0 mGy
Estimated absorbed dose, Osteogenic cells (M1 (326 MBq)): 2.80 mGy
Estimated absorbed dose, Pancreas (M1 (326 MBq)): 5.93 mGy
Estimated absorbed dose, Prostate (M1 (326 MBq)): 3.21 mGy
Estimated absorbed dose, Rectum (M1 (326 MBq)): 3.35 mGy
Estimated absorbed dose, Red marrow (M1 (326 MBq)): 3.48 mGy
Estimated absorbed dose, Salivary glands (M1 (326 MBq)): 2.64 mGy
Estimated absorbed dose, Small intestine (M1 (326 MBq)): 17.2 mGy
Estimated absorbed dose, Spleen (M1 (326 MBq)): 24.9 mGy
Estimated absorbed dose, Stomach wall (M1 (326 MBq)): 5.27 mGy
Estimated absorbed dose, Testes (M1 (326 MBq)): 2.11 mGy
Estimated absorbed dose, Thymus (M1 (326 MBq)): 14.7 mGy
Estimated absorbed dose, Thyroid (M1 (326 MBq)): 4.36 mGy
Estimated absorbed dose, Urinary bladder wall (M1 (326 MBq)): 3.68 mGy
Effective dose (whole body) (M2 (289 MBq)): 4.65 mSv
Estimated absorbed dose, Adrenals (M2 (289 MBq)): 12.3 mGy
Estimated absorbed dose, Brain (M2 (289 MBq)): 2.94 mGy
Estimated absorbed dose, Colon, left (M2 (289 MBq)): 5.05 mGy
Estimated absorbed dose, Colon, right (M2 (289 MBq)): 4.10 mGy
Estimated absorbed dose, Esophagus (M2 (289 MBq)): 4.39 mGy
Estimated absorbed dose, Eyes (M2 (289 MBq)): 1.91 mGy
Estimated absorbed dose, Gallbladder wall (M2 (289 MBq)): 6.09 mGy
Estimated absorbed dose, Heart wall (M2 (289 MBq)): 33.5 mGy
Estimated absorbed dose, Kidneys (M2 (289 MBq)): 74.2 mGy
Estimated absorbed dose, Liver (M2 (289 MBq)): 10.1 mGy
Estimated absorbed dose, Lungs (M2 (289 MBq)): 2.65 mGy
Estimated absorbed dose, Osteogenic cells (M2 (289 MBq)): 2.33 mGy
Estimated absorbed dose, Pancreas (M2 (289 MBq)): 44.4 mGy
Estimated absorbed dose, Prostate (M2 (289 MBq)): 2.91 mGy
Estimated absorbed dose, Rectum (M2 (289 MBq)): 2.77 mGy
Estimated absorbed dose, Red marrow (M2 (289 MBq)): 2.76 mGy
Estimated absorbed dose, Salivary glands (M2 (289 MBq)): 2.20 mGy
Estimated absorbed dose, Small intestine (M2 (289 MBq)): 4.04 mGy
Estimated absorbed dose, Spleen (M2 (289 MBq)): 9.84 mGy
Estimated absorbed dose, Stomach wall (M2 (289 MBq)): 5.89 mGy
Estimated absorbed dose, Testes (M2 (289 MBq)): 2.02 mGy
Estimated absorbed dose, Thymus (M2 (289 MBq)): 5.86 mGy
Estimated absorbed dose, Thyroid (M2 (289 MBq)): 2.40 mGy
Estimated absorbed dose, Urinary bladder wall (M2 (289 MBq)): 4.70 mGy
Effective dose (whole body) (M3 (70.3 MBq)): 1.25 mSv
Estimated absorbed dose, Adrenals (M3 (70.3 MBq)): 2.34 mGy
Estimated absorbed dose, Brain (M3 (70.3 MBq)): 0.810 mGy
Estimated absorbed dose, Colon, left (M3 (70.3 MBq)): 0.970 mGy
Estimated absorbed dose, Colon, right (M3 (70.3 MBq)): 0.900 mGy
Estimated absorbed dose, Esophagus (M3 (70.3 MBq)): 1.00 mGy
Estimated absorbed dose, Eyes (M3 (70.3 MBq)): 0.450 mGy
Estimated absorbed dose, Gallbladder wall (M3 (70.3 MBq)): 1.53 mGy
Estimated absorbed dose, Heart wall (M3 (70.3 MBq)): 1.84 mGy
Estimated absorbed dose, Kidneys (M3 (70.3 MBq)): 12.4 mGy
Estimated absorbed dose, Liver (M3 (70.3 MBq)): 2.85 mGy
Estimated absorbed dose, Lungs (M3 (70.3 MBq)): 3.35 mGy
Estimated absorbed dose, Osteogenic cells (M3 (70.3 MBq)): 0.557 mGy
Estimated absorbed dose, Pancreas (M3 (70.3 MBq)): 1.15 mGy
Estimated absorbed dose, Prostate (M3 (70.3 MBq)): 0.724 mGy
Estimated absorbed dose, Rectum (M3 (70.3 MBq)): 0.702 mGy
Estimated absorbed dose, Red marrow (M3 (70.3 MBq)): 0.692 mGy
Estimated absorbed dose, Salivary glands (M3 (70.3 MBq)): 0.536 mGy
Estimated absorbed dose, Small intestine (M3 (70.3 MBq)): 1.93 mGy
Estimated absorbed dose, Spleen (M3 (70.3 MBq)): 2.65 mGy
Estimated absorbed dose, Stomach wall (M3 (70.3 MBq)): 0.984 mGy
Estimated absorbed dose, Testes (M3 (70.3 MBq)): 0.477 mGy
Estimated absorbed dose, Thymus (M3 (70.3 MBq)): 1.58 mGy
Estimated absorbed dose, Thyroid (M3 (70.3 MBq)): 0.830 mGy
Estimated absorbed dose, Urinary bladder wall (M3 (70.3 MBq)): 2.00 mGy
Effective dose (whole body) (M4 (153 MBq)): 2.62 mSv
Estimated absorbed dose, Adrenals (M4 (153 MBq)): 5.67 mGy
Estimated absorbed dose, Brain (M4 (153 MBq)): 2.17 mGy
Estimated absorbed dose, Colon, left (M4 (153 MBq)): 2.46 mGy
Estimated absorbed dose, Colon, right (M4 (153 MBq)): 2.15 mGy
Estimated absorbed dose, Esophagus (M4 (153 MBq)): 2.06 mGy
Estimated absorbed dose, Eyes (M4 (153 MBq)): 1.08 mGy
Estimated absorbed dose, Gallbladder wall (M4 (153 MBq)): 3.76 mGy
Estimated absorbed dose, Heart wall (M4 (153 MBq)): 3.73 mGy
Estimated absorbed dose, Kidneys (M4 (153 MBq)): 31.2 mGy
Estimated absorbed dose, Liver (M4 (153 MBq)): 5.85 mGy
Estimated absorbed dose, Lungs (M4 (153 MBq)): 5.53 mGy
Estimated absorbed dose, Osteogenic cells (M4 (153 MBq)): 1.28 mGy
Estimated absorbed dose, Pancreas (M4 (153 MBq)): 3.39 mGy
Estimated absorbed dose, Prostate (M4 (153 MBq)): 1.60 mGy
Estimated absorbed dose, Rectum (M4 (153 MBq)): 1.64 mGy
Estimated absorbed dose, Red marrow (M4 (153 MBq)): 1.54 mGy
Estimated absorbed dose, Salivary glands (M4 (153 MBq)): 1.26 mGy
Estimated absorbed dose, Small intestine (M4 (153 MBq)): 6.45 mGy
Estimated absorbed dose, Spleen (M4 (153 MBq)): 8.39 mGy
Estimated absorbed dose, Stomach wall (M4 (153 MBq)): 2.22 mGy
Estimated absorbed dose, Testes (M4 (153 MBq)): 1.09 mGy
Estimated absorbed dose, Thymus (M4 (153 MBq)): 5.87 mGy
Estimated absorbed dose, Thyroid (M4 (153 MBq)): 2.28 mGy
Estimated absorbed dose, Urinary bladder wall (M4 (153 MBq)): 2.61 mGy
Effective dose (whole body) (Male n=4, mean±SD): 0.0179±0.0018 mSv/MBq
Estimated dose, Adrenals (Male n=4, mean±SD): 0.0386±0.0043 mGy/MBq
Estimated dose, Brain (Male n=4, mean±SD): 0.0132±0.0029 mGy/MBq
Estimated dose, Esophagus (Male n=4, mean±SD): 0.0147±0.0011 mGy/MBq
Estimated dose, Eyes (Male n=4, mean±SD): 0.00678±0.00029 mGy/MBq
Estimated dose, Gallbladder wall (Male n=4, mean±SD): 0.0248±0.0048 mGy/MBq
Estimated dose, Heart wall (Male n=4, mean±SD): 0.0488±0.0449 mGy/MBq
Estimated dose, Kidneys (Male n=4, mean±SD): 0.214±0.034 mGy/MBq
Estimated dose, Left colon (Male n=4, mean±SD): 0.0162±0.0017 mGy/MBq
Estimated dose, Liver (Male n=4, mean±SD): 0.0419±0.0082 mGy/MBq
Estimated dose, Lungs (Male n=4, mean±SD): 0.0363±0.0193 mGy/MBq
Estimated dose, Osteogenic cells (Male n=4, mean±SD): 0.00825±0.00031 mGy/MBq
Estimated dose, Pancreas (Male n=4, mean±SD): 0.0527±0.0676 mGy/MBq
Estimated dose, Prostate (Male n=4, mean±SD): 0.0102±0.0003 mGy/MBq
Estimated dose, Rectum (Male n=4, mean±SD): 0.0101±0.0005 mGy/MBq
Estimated dose, Red marrow (Male n=4, mean±SD): 0.0101±0.0005 mGy/MBq
Estimated dose, Right colon (Male n=4, mean±SD): 0.0141±0.0010 mGy/MBq
Estimated dose, Salivary Glands (Male n=4, mean±SD): 0.00791±0.0003 mGy/MBq
Estimated dose, Small intestine (Male n=4, mean±SD): 0.0341±0.0169 mGy/MBq
Estimated dose, Spleen (Male n=4, mean±SD): 0.0508±0.0194 mGy/MBq
Estimated dose, Stomach wall (Male n=4, mean±SD): 0.0163±0.0029 mGy/MBq
Estimated dose, Testes (Male n=4, mean±SD): 0.00684±0.00028 mGy/MBq
Estimated dose, Thymus (Male n=4, mean±SD): 0.0316±0.0122 mGy/MBq
Estimated dose, Thyroid (Male n=4, mean±SD): 0.0121±0.0028 mGy/MBq
Estimated dose, Urinary bladder wall (Male n=4, mean±SD): 0.0183±0.0073 mGy/MBq
SMILES: COC(=O)[C@@H](N)CC(=O)Nc1ccc2c(c1)Cc1cc([18F])ccc1-2 [[^18F]RP-115, methyl N^4-(7-[^18F]fluoro-9H-fluoren-2-yl)asparaginate]
